In the library only some 3.7% were active in any assay of this set; here they are far more common.
KCNK9 block – blocks the human KCNK9 two-pore domain potassium channel | Q9NPC2 | HEK293 KCNK9, FluxOR thallium flux fluorescence; hits give low values | B-score at 10 µM | 310,000 compounds, 1.2% hits | AID 488922;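 active = ratio B-score over 3 SD below the library mean, with starting fluorescence within 5 SD of its mean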;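 note: negative B-score means less thallium flux so channel inhibition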
KCNQ1 pot – human KCNQ1 channel potentiation or activation; P51787; CHO-K1 KCNQ1, thallium flux FluxOR fluorescence; hits give high values; B-score at 10 µM; 310,000 compounds, 0.35% hits; AID 2648;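 active = fluorescence ratio B-score, a plate-corrected score, at least three library SD, with initial intensity B-score within 5 SD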
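assay system = KCNQ1-transfected CHO-K1 cells | medium = assay buffer with matched DMSO | probe or stimulus = depolarizing K+/Tl+ stimulus, K2SO4 and Tl2SO4 each 12.5 mM in 5x stock | dosing = single dose | incubation = dye 90 min, compound 20 min, room temperature | detection = kinetic FluxOR fluorescence, 10 s baseline plus 110 s post-stimulus | evaluation = ratio B score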
KCNK3 block – human KCNK3 channel inhibition, primary screen; B-score at 10 µM; CHO-KCNK3 thallium flux, FluxOR fluorescence; hits give low values; AID 602410; O14649; 340,000 compounds, 0.84% hits;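 active = B-score under library mean minus 4 SD, starting fluorescence ratio at most library mean plus 5 SD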;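 note: more negative B-score means stronger inhibition of thallium flux through KCNK3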
Target sequence (O14649 whole entry, looked up): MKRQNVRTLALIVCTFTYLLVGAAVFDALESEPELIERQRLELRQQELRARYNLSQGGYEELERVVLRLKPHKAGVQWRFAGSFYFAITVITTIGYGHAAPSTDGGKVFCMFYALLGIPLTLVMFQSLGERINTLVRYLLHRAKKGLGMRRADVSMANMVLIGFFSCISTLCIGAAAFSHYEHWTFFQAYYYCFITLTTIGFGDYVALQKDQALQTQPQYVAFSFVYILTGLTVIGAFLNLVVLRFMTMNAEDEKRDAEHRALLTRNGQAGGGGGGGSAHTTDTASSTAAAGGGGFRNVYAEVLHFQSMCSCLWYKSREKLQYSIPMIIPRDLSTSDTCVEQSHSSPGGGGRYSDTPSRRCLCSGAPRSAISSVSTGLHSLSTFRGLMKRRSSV
hERG rescue – hERG (human) protection from proarrhythmic block | 310,000 compounds, 0.51% hits | CHO-hERG, FluxOR thallium flux, dofetilide IC70 present | Q12809 | AID 1511 | activation (rescue from dofetilide block), less the hit threshold, % at 10 µM;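 active = activation above the mean of controls blocked by dofetilide plus 5 SD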;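 note: thallium influx through hERG after potassium depolarization seen as dye fluorescence rise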
Kir21 inh – Kir2.1 (mouse) channel inhibition | 310,000 compounds, 0.85% hits | AID 1672 | B-score at 10 µM | P35561 | HEK293-Kir2.1, FluxOR thallium flux fluorescence; hits give low values;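 active = fluorescence ratio B-score at or below minus 3 SD of library scores, with starting-brightness B-score within 2 SD, cut at about -4.2 in these data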;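 note: channel flux triggered by added potassium and thallium sulfate stimulus; B-score of peak minus minimum fluorescence over baseline after thallium stimulus; more negative B-score means stronger Kir2.1 block with less thallium influx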
KCNQ1 block – human KCNQ1 channel inhibition; P51787; CHO-K1 KCNQ1, FluxOR thallium flux fluorescence; hits give high values; B-score at 10 µM; 310,000 compounds, 1.3% hits; AID 2642;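 active = compounds whose thallium flux B-score, printed positive for inhibition, exceeds three library SD while starting fluorescence stays within three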;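 note: channel opened by potassium depolarization with thallium stimulus after 20 min compound exposure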
* hit, by the source's call; i = inactive; / = no result given.

SMILES	KCNK9 block	KCNQ1 pot	KCNK3 block	hERG rescue	Kir21 inh	KCNQ1 block
CCOC(=O)Cn1cnc2scc(-c3ccccc3)c2c1=O	i	i	i	-4	-0.73	i
CNC(=S)NNC(=O)c1cccn(Cc2ccc(Cl)cc2Cl)c1=O	i	i	/	-16	-0.16	7*
N#CC1=C(SCc2ccccc2)NC(=O)CC1c1ccccc1 (stereo unspecified)	i	i	i	-8	-11*	i
COc1ccc(N2CCN(C(=O)NCc3cccc(OC)c3)CC2)cc1	i	i	i	-6	-0.57	i
CSC1=C(C#N)C(CC(C)C)C(C(C)=O)=C(C)N1 (stereo unspecified)	i	i	i	-2	-6.5*	i
CCCCCCc1cc2cc(-c3nnc(-c4ccccc4OC)o3)c(=O)oc2cc1O	i	i	i	-8	-3.1	8*
CN(CC(=O)NCCc1ccccc1)CC(=O)Nc1cccc(F)c1	/	/	i	/	/	/
Cc1nc(C)c(C(=O)OCC(=O)Nc2cccc(C)c2C)s1	/	/	i	/	/	/
CCn1c(=O)c2cc(C(=O)N(C)CC(OC)OC)sc2c2ccccc21	i	i	i	-8	0.68	i
CCn1c2ccccc2c2cc(NC(=O)COc3ccccc3)ccc21	i	i	i	5.4*	0.13	i
CCOC(=O)Cc1csc(NC(=S)NC(=O)c2ccc(Cl)cc2)n1	i	17*	i	7.3*	1.5	i
CCC1CCCCN1CCCNC(=O)C1CCN(Cc2nc(-c3ccc(Cl)cc3)oc2C)CC1 (stereo unspecified)	i	i	i	-9	-1.2	i
CCn1c(=O)c(C(C)=O)nc2ccccc21	i	i	i	-5	0.2	i
CCCn1c(=O)[nH]c(=O)c2c1nc(-c1ccc(OC)c(Br)c1)n2CCOC	i	i	i	-17	1.3	i
COc1ccc(C2(C)NC(=O)NC2=O)cc1OC (stereo unspecified)	i	i	i	-4	0.13	i
COc1cccc(CC(=O)Nc2nc(-c3cc(OC)ccc3OC)cs2)c1	i	i	i	-13	0.01	i
CCN(CC)CCCNc1nc2cc(OC)c(OC)cc2c2nc(-c3ccccc3)nn12	i	i	i	-7	-0.85	i
CCCCCn1cnc2sc(-c3ccccc3)cc2c1=O	i	i	i	-8	-0.12	i
Cc1cccc2sc(NC(=O)CN(C)S(=O)(=O)c3ccc(Br)s3)nc12	i	i	-9.9*	-6	0.95	i
CNC(=O)C1CC(=O)N(CCc2ccc(C)cc2)C1 (stereo unspecified)	i	i	i	-4	0.02	i
CCCCn1c(N)c(N(CCOC)C(=O)CCCc2nc3ccccc3c(=O)[nH]2)c(=O)[nH]c1=O	i	i	i	-4	0.38	i
COc1ccc(S(=O)(=O)Nc2cc3c(C(C)=O)c(C)oc3c3ccccc23)cc1	-7.3*	i	i	-11	0.93	i
COc1ccc(NC(=O)C2C3C=CC(C3)C2C(=O)O)cc1 (stereo unspecified)	i	i	i	-7	0.62	i
Cc1ccc(-n2c(=S)[nH]c3sc4c(c3c2=O)CCC4)cc1	i	8*	i	-2	-0.14	i
CCCCn1nnc(NC(=S)NC(=O)c2ccc(-c3cccc(Cl)c3Cl)o2)n1	i	i	i	7.4*	2.2	i
SMILES	KCNK9 block	KCNQ1 pot	KCNK3 block	hERG rescue	Kir21 inh	KCNQ1 block
Cc1nn(Cc2ccc(C(=O)NC3CCCCC3)o2)c(C)c1Br	i	i	i	-16	-0.59	6*
COc1ccc(S(=O)(=O)N(C)C[C@H]2Oc3ccc(NS(=O)(=O)c4ccc(F)cc4)cc3C(=O)N([C@H](C)CO)C[C@@H]2C)cc1	/	/	i	/	/	/
Cc1cccc(C(=O)Nc2ccc(C(=O)N3CCCCC3C)cc2)c1 (stereo unspecified)	-7.6*	i	i	-9	0.54	i
Brc1cc2c(cc1-c1nc3ccccc3s1)OCO2	-7.1*	i	i	-3	-1.9	i
Cc1cc(N2CCN(C)CC2)nc(N2CCOCC2)n1	i	i	i	8.0*	-0.5	i
Fc1ccccc1-c1nc(NC2CCCC2)c2ccccc2n1	i	i	i	-13	1.1	6*
Cc1cccc2sc(NC(=O)C3CC3)nc12	i	i	i	-5	0.92	i
Fc1ccccc1CNCCC(Cc1ccccc1)c1ccc2c(c1)OCO2 (stereo unspecified)	i	i	i	-21	-8.7*	i
O=C(Nc1ccc(CN2CCOCC2)cc1)c1cccc(-c2cc3ccccc3oc2=O)c1	i	i	i	-32	-1.5	i
Cc1ccc(C)c(S(=O)(=O)Nc2ccc(C(=O)N3CCCCC3)cc2)c1	i	i	i	-8	-0.01	i
CCCCCCC1(C)NC(=S)N(c2ccccc2)N1 (stereo unspecified)	i	i	i	-3	-0.9	i
COC(=O)CC/C(=N/Nc1ccc(Cl)c(Cl)c1)C(=O)OC	i	i	i	0	-0.12	i
CC1c2ccsc2CCN1S(=O)(=O)c1ccccc1 (stereo unspecified)	i	i	i	-15	-6.8*	i
CCN1CCN(CCCOc2ccccc2-c2ccccc2)CC1	i	i	i	-12	0.34	i
COC(=O)c1cc(-c2ccc3c(c2)OCO3)nc2ccccc12	i	i	i	-4	1	i
O=S(=O)(NCc1ccccc1)c1ccc(-n2cccn2)cc1	i	i	i	-8	0.54	i
CN(C)CCCN(C(=O)c1cc2cc([N+](=O)[O-])ccc2s1)c1nc2cc3c(cc2s1)OCCO3	i	i	i	-16	1.9	6*
COC(=O)c1ccc(COc2ccccc2OC)o1	i	i	i	-5	0.11	i
COc1cc(C)c(C)cc1S(=O)(=O)n1c(C)nc2ccccc21	i	i	i	-8	-5.1*	i
COc1ccccc1-n1c(C)nc(=O)c(-c2ccccc2)c1C	i	i	i	5.3*	-0.01	i
CCSc1nc(C2CC2)cc(-c2cccs2)c1C#N	-6.8*	i	i	-7	-0.29	i
c1ccc(CCCCN2C(Nc3ccccc3)=NC[C@@H]2Cc2ccccc2)cc1	/	/	i	/	/	/
CC(C#N)Sc1ncnc2sc(-c3ccccc3)cc12 (stereo unspecified)	i	i	i	-4	-0.74	6*
CC(CC(=O)c1ccc(F)cc1)N1CCN(c2ccccc2)CC1 (stereo unspecified)	/	/	i	/	/	/
Cc1ccc(C)c(S(=O)(=O)NCc2ccc(C(=O)N3CCCCC3C)cc2)c1 (stereo unspecified)	-6.8*	i	i	-14	-1.6	i

High-throughput results deposited in PubChem BioAssay by Johns Hopkins Ion Channel Center.
